Measured values as given in EPA's CvTdb concentration-time database.
Values joined by “and” are separate entries in the source; they are usually repeats but may differ in a detail not shown here. Equal values may be shown once.

Columns and labels:
rat [1] = experiment: concentration in blood after dosing
rat [2] = experiment: concentration in blood after dosing; details: dosed: benzene, 40000 ppm, dermal, duration: 4 hr, male, F344
rat [3] = experiment: concentration in adipose after dosing; details: male
rat [4] = experiment: concentration in blood after dosing; details: dosed: benzene, 40000 ppm, dermal, duration: 4 hr, male, F344; remark: listed apart in the source
rat [5] = experiment: concentration in blood after dosing; details: dosed: benzene, 40000 ppm, dermal, duration: 4 hr, male, F344; remark: listed apart in the source
rat [6] = experiment: concentration in blood after dosing; details: dosed: benzene, 40000 ppm, dermal, duration: 4 hr, male, F344; remark: listed apart in the source
rat [7] = experiment: concentration in lung after dosing; details: dosed: benzo(a)pyrene, 40 umol/kg, iv, male, Sprague Dawley
rat [8] = experiment: concentration in kidney after dosing; details: dosed: benzo(a)pyrene, 40 umol/kg, iv, male, Sprague Dawley
rat [9] = experiment: concentration in skin after dosing; details: dosed: benzo(a)pyrene, 40 umol/kg, iv, male, Sprague Dawley
rat [10] = experiment: concentration in blood after dosing (% dose/mL); details: dosed: benzo(a)pyrene, 117 nmol, iv, male, Sprague Dawley
rat [11] = experiment: concentration in liver after dosing; details: dosed: benzo(a)pyrene, 40 umol/kg, iv, male, Sprague Dawley
rat [12] = experiment: concentration in feces after dosing; details: dosed: benzo(a)pyrene, 40 umol/kg, iv, male, Sprague Dawley
human = experiment: concentration in blood after dosing; details: dosed: chlorobenzene, 10 ppm, inhalation, duration: 8 hr
In short: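 Data points giving concentration or amount against time came from published in vivo toxicokinetic studies and from two structured collections. PubMed searching, classifier screening and manual review located the studies. Most points were digitised from plot screenshots using WebPlotDigitizer, the rest were copied from tables, and all keep their reported units.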

COc1ccccc1N=Nc1c(O)ccc2ccccc12 [Solvent red1]
rat [1], dosed: Solvent red1, 20 mg/kg, oral, Sprague Dawley
Details	concentration in blood [ng/mL]
0.2399 h	122
0.4077 h	341
0.7668 h	990
1.067 h	510
1.606 h	274
2.085 h	139
2.561 h	90.5
3.615 h	46.4
4.567 h	15.8
5.518 h	10.3
7.58 h	8.35
9.583 h	4.6
13.09 h	4.34
18.04 h	1.27
24.03 h	0.824
251 s	2.62

c1ccccc1 [benzene]
concentration in blood [ng/mL]
Details	0.5 h	1 h	2 h	3 h	4 h
rat [2]	8340	10300	13100	12300	11500
rat [4]	7850	8900	10100	10700	11400
rat [5]	7670	8220	9710	10600	11100
rat [6]	10000	9650	9690	12300	10200

rat [1], dosed: benzene, 40000 ppm, dermal, duration: 4 hr, male, F344
Details	concentration in blood [ng/mL]
0.5 h	7380
1 h	8530
2 h	8050
3 h	10400
4 h	11700

rat [3], dosed: benzene, 190 ppm, inhalation, duration: 6 hr, Fisher
Details	concentration in adipose [ng/mL]
0.4898 h	7580
0.99 h	19500
1.49 h	27500
1.989 h	34600
3.993 h	106000
5.974 h	159000
6.485 h	181000
6.98 h	142000
7.478 h	126000
8.014 h	95900
8.509 h	63800
8.999 h	70400
10 h	41500
11.99 h	13400
15 h	8140

c1ccc2c(c1)cc1ccc3cccc4ccc2c1c34 [benzo(a)pyrene]
Details	concentration in blood	concentration in feces [µmol/kg]	concentration in kidney [µmol/kg]	concentration in liver [µmol/kg]	concentration in lung [µmol/kg]	concentration in skin [µmol/kg]
rat [7], 2 h	–	–	–	–	17	–
rat [7], 4 h	–	–	–	–	10.2	–
rat [7], 8 h	–	–	–	–	17.6	–
rat [7], 16 h	–	–	–	–	16.9	–
rat [7], 24 h	–	–	–	–	8.02	–
rat [7], 33 h	–	–	–	–	11.2	–
rat [7], 48 h	–	–	–	–	7.35	–
rat [7], 72 h	–	–	–	–	5.18	–
rat [8], 2 h	–	–	0.53	–	–	–
rat [8], 4 h	–	–	0.145	–	–	–
rat [8], 8 h	–	–	0.164	–	–	–
rat [8], 16 h	–	–	0.0435	–	–	–
rat [8], 24 h	–	–	0.0127	–	–	–
rat [8], 33 h	–	–	0.008	–	–	–
rat [8], 48 h	–	–	0.004	–	–	–
rat [8], 72 h	–	–	0.001	–	–	–
rat [9], 2 h	–	–	–	–	–	7.56
rat [9], 4 h	–	–	–	–	–	2.74
rat [9], 8 h	–	–	–	–	–	1.7
rat [9], 16 h	–	–	–	–	–	0.783
rat [9], 24 h	–	–	–	–	–	0.102
rat [9], 33 h	–	–	–	–	–	0.0296
rat [9], 48 h	–	–	–	–	–	0.0205
rat [9], 72 h	–	–	–	–	–	0.018
rat [10], 0.3233 h	0.081	–	–	–	–	–
rat [10], 0.4938 h	0.0586	–	–	–	–	–
rat [10], 0.7433 h	0.0404	–	–	–	–	–
rat [10], 0.9867 h	0.0307	–	–	–	–	–
rat [10], 1.736 h	0.012	–	–	–	–	–
rat [10], 2.474 h	0.00662	–	–	–	–	–
rat [10], 3.463 h	0.00438	–	–	–	–	–
rat [10], 3.977 h	0.00384	–	–	–	–	–
rat [10], 4.987 h	0.00267	–	–	–	–	–
rat [10], 55 s	0.859	–	–	–	–	–
rat [10], 206 s	0.278	–	–	–	–	–
rat [11], 2 h	–	–	–	2.31	–	–
rat [11], 4 h	–	–	–	1.91	–	–
rat [11], 8 h	–	–	–	1.79	–	–
rat [11], 16 h	–	–	–	0.574	–	–
rat [11], 24 h	–	–	–	0.21	–	–
rat [11], 33 h	–	–	–	0.165	–	–
rat [11], 48 h	–	–	–	0.0546	–	–
rat [11], 72 h	–	–	–	0.0254	–	–
rat [12], 2 h	–	0.0005	–	–	–	–
rat [12], 4 h	–	0.002	–	–	–	–
rat [12], 8 h	–	0.0127	–	–	–	–
rat [12], 16 h	–	0.0779	–	–	–	–
rat [12], 24 h	–	0.351	–	–	–	–
rat [12], 33 h	–	0.382	–	–	–	–
rat [12], 48 h	–	0.354	–	–	–	–
rat [12], 72 h	–	0.397	–	–	–	–

rat [1], dosed: benzo(a)pyrene, 40 umol/kg, iv, male, Sprague Dawley
Details	concentration in blood [µmol/kg]
2 h	0.422
4 h	0.118
8 h	0.076
16 h	0.0274
24 h	0.0156
33 h	0.0066
48 h	0.005
72 h	0.0024

rat [3], dosed: benzo(a)pyrene, 40 umol/kg, iv, Sprague Dawley
Details	concentration in adipose [µmol/kg]
2 h	2.47
4 h	1.4
8 h	3.23
16 h	3.19
24 h	2.11
33 h	2.4
48 h	1.27
72 h	0.663

Clc1ccccc1 [chlorobenzene]
human
Details	concentration in blood
8.065 h	182 ng/mL
8.199 h	192 ng/mL and 167 ng/mL and 100 ng/mL
8.252 h	145 ng/mL
8.284 h	200 ng/mL
8.434 h	120 ng/mL
8.451 h	158 ng/mL
8.532 h	65.3 ng/mL
8.536 h	158 ng/mL and 140 ng/mL
8.617 h	112 ng/mL
8.633 h	109 ng/mL
8.82 h	107 ng/mL
8.872 h	128 ng/mL and 140 ng/mL and 51.8 ng/mL
9.018 h	102 ng/mL
9.124 h	119 ng/mL
9.201 h	49.6 ng/mL and 92.9 ng/mL
9.205 h	119 ng/mL
9.387 h	98.1 ng/mL
9.533 h	78.8 ng/mL and 44.2 ng/mL
9.537 h	108 ng/mL
9.582 h	100 ng/mL
9.87 h	96 ng/mL and 69.7 ng/mL and 42.1 ng/mL
10.2 h	40.5 ng/mL and 77.5 ng/mL and 91.3 ng/mL
10.53 h	50.2 ng/mL and 63.4 ng/mL and 71.5 ng/mL
10.86 h	41.7 ng/mL
10.87 h	58.7 ng/mL and 66.2 ng/mL
11.2 h	60.9 ng/mL
